Assays:
[1] = Area under curve after administration to rats at a dose of 0.5 mg/kg orally; assay type: ADME, organism-based; set-up: dose 0.5 mg/kg, route oral; conditions: rat, in vivo, po
[2] = Time to achieve maximal concentration in rats after 0.5 mg/kg oral dose; assay type: ADME, organism-based; set-up: dose 0.5 mg/kg, route oral; conditions: rat, in vivo
[3] = Maximal concentration in rats after 0.5 mg/kg oral dose; assay type: ADME, organism-based; set-up: dose 0.5 mg/kg, route oral; conditions: rat, in vivo
[4] = Total body clearance after administration to rats at a dose of 0.2 mg/kg intravenously; assay type: ADME, organism-based; set-up: dose 0.2 mg/kg, route intravenous; conditions: rat, in vivo, iv
Cytochrome P450 2C9 = Cytochrome P450 2C9 (Homo sapiens, UniProt P11712); assay: Interaction with human cytochrome P450 isoform 2C9 expressed in baculovirus-insect cells; assay type: ADME
Sequence of Cytochrome P450 2C9 (P11712 whole entry, canonical isoform): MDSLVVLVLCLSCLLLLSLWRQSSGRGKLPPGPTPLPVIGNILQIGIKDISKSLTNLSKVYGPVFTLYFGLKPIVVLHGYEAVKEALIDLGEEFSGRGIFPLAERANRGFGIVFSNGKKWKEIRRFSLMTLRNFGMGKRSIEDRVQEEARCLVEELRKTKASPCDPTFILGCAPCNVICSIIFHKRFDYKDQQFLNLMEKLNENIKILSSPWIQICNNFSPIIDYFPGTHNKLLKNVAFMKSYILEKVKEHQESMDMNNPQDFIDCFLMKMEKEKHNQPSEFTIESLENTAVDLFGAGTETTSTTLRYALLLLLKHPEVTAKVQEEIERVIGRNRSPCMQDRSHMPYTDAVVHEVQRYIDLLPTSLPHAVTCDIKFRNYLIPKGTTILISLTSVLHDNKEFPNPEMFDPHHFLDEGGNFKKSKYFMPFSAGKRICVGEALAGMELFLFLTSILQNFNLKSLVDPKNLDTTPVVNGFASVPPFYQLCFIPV
Outline: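 Microsomes from baculovirus-insect cells expressing human CYP1A2, 2C9, 2C19, 2D6 or 3A4. Compound serially diluted with an NADPH-regenerating mix (16.3 μM NADP+, 0.83 mM glucose-6-phosphate, 0.83 mM MgCl2, 0.4 U/mL G6PDH). Pre-warmed 10 min at 37 °C, then isoform-specific substrate added in 0.35 M potassium phosphate pH 7.4. Fluorometric read-out; IC50 by nonlinear regression.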

[5] = Time to achieve maximal concentration in rats after 0.2 mg/kg intravenous dose; assay type: ADME, organism-based; set-up: dose 0.2 mg/kg, route intravenous; conditions: rat, in vivo
[6] = Maximal concentration in rats after 0.2 mg/kg intravenous dose; assay type: ADME, organism-based; set-up: dose 0.2 mg/kg, route intravenous; conditions: rat, in vivo
[7] = Area under curve after administration to rats at a dose of 0.2 mg/kg intravenously; assay type: ADME, organism-based; set-up: dose 0.2 mg/kg, route intravenous; conditions: rat, in vivo, iv
[8] = target: T1, Amyloid-beta precursor protein (Homo sapiens, UniProt P05067); assay: Inhibitory concentration against beta-amyloid-42 (Abeta42) secretion was evaluated in human neuroglioma cells (H4-APP695NL); assay type: functional, cell-based
Outline: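 H4-APP695NL human neuroglioma cells (APP695 Swedish K595N/M596L) seeded at 2 × 10^5/well and grown 24 h to confluence. Increasing compound concentrations added overnight; DMSO 1% as vehicle. Supernatant Aβ42 or Aβ40 measured by electrochemiluminescence immunoassay: biotinylated 4G8 plus C-terminus-specific rabbit antibodies, captured on streptavidin beads.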
Target sequence in this assay (P05067 18-770 limits assumed): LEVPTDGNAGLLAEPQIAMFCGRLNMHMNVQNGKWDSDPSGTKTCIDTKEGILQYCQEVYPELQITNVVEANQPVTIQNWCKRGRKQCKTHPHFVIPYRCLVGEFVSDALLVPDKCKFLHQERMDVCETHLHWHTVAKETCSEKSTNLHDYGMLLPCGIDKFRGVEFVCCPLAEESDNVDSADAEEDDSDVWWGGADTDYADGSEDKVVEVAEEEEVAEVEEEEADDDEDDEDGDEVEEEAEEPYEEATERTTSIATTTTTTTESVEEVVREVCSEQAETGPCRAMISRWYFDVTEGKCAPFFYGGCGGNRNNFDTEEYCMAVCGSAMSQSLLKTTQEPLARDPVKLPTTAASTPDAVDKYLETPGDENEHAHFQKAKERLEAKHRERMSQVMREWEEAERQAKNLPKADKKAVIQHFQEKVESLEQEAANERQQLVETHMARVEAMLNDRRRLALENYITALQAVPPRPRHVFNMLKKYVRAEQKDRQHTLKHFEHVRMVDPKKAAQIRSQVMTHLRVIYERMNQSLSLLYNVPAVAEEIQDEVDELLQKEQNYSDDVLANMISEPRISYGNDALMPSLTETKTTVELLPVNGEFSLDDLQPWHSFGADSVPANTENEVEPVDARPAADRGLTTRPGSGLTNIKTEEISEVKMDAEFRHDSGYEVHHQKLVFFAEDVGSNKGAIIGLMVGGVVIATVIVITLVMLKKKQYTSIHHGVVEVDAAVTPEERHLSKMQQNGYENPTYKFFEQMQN

[9] = target: T1, Amyloid-beta precursor protein; conditions: at 100 µM
Target sequence in this assay (P05067 whole entry): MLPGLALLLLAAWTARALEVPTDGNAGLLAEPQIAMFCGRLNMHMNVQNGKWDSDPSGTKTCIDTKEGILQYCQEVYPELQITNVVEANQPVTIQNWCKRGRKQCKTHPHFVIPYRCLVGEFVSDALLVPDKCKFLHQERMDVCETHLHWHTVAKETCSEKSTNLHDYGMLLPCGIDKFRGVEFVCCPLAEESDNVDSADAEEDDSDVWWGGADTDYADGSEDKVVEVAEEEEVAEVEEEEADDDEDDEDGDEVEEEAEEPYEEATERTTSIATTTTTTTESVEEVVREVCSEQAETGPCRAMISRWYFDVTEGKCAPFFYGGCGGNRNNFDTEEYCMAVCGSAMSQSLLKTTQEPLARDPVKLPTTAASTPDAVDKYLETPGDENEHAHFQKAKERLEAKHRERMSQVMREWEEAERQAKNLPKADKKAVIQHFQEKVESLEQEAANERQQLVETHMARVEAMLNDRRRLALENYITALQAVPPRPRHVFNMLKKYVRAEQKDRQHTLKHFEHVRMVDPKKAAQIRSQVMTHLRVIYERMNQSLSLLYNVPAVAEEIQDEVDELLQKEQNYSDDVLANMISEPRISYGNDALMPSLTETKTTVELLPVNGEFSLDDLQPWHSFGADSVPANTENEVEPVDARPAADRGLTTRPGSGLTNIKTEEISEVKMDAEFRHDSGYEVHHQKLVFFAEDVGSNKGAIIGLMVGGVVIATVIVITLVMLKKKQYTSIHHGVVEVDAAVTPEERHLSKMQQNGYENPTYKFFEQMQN

O=C(O)C1(c2ccc(-c3ccc(OC4CCC(C(F)(F)F)CC4)cc3)c(F)c2)CC1 (stereo not given)
AUC [1]: 6 µg/h/mL
Tmax [2]: 8 h
Cmax [3]: 300 ng/mL
Clearance [4]: 0.313 mL/min/kg
IC50 (Cytochrome P450 2C9): 17.7 µM
Tmax [5]: 0.25 h
Cmax [6]: 600 ng/mL
AUC [7]: 11 µg/h/mL
IC50 [8]: 20 µM
inhibition [9]: 70%
